TAAR1 ag – human TAAR1 agonism | Q96RJ0 | CHO RD-HGA16 TAAR1, Fluo-8 calcium fluorescence; vehicle wells 0%, saturating PEA agonist 100% | activation, % at 3 µM | 360,000 tested, 0.99% active | AID 624467;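 active = activation above the mean activation of all test compounds in the run plus 3 SD, cut at about 38% in these data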
Target sequence (Q96RJ0 whole entry, looked up): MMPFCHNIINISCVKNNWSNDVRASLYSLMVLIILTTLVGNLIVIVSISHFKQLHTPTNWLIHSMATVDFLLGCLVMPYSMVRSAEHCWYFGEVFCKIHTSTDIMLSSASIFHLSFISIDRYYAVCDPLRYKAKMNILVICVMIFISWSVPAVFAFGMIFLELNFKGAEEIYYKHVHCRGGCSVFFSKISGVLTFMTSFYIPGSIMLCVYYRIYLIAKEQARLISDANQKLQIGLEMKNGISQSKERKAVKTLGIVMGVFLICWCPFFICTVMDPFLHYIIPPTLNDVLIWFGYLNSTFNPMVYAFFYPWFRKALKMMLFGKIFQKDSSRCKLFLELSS
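Test system: RD-HGA16 (CHO) cells co-expressing Gα16 and hTAAR1 / Benchmarks: DMSO vehicle as 0%, PEA at EC100 as 100% / Repeats: no replicates (n 1) / Measure: % activation from peak over basal fluorescence ratio, DMSO-to-PEA scaled / Timing: 17-24 h plating, Fluo-8 75 min 37 °C, 30 min RT / Technique: kinetic Fluo-8 calcium fluorescence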
TAAR1 antagonist – human TAAR1 antagonism; Q96RJ0; CHO RD-HGA16 TAAR1, Fluo-8 calcium fluorescence, antagonist; inhibition, % at 3 µM; 360,000 tested, 1.5% active;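 active = inhibition above a per-plate cutoff, the mean inhibition of test compounds on that plate plus 3 SD, cut at about 49% in these data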;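 also: 0% = DMSO plus EC80 beta-PEA response and 100% = DMSO alone without agonist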
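Test system: RD-HGA16 CHO cells with stable hTAAR1 and Gα16 / Probe or stimulus: EC80 β-phenethylamine stimulus / Times: seeding 17-24 h prior, 75-min 37 °C, 30-min RT dye loading / Detection: Fluo-8 calcium-sensitive fluorescence / Read-out basis: % inhibition scaled between DMSO and EC80 PEA controls / Repeats: singlicate, one well per test compound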
OX1R antag-1 – antagonists of human orexin 1 receptor (OX1R) | OX1R-expressing cells, FRET antagonist read-out | inhibition, % at 6.6 µM | 330,000 tested, 1.8% active | AID 485270; in the data active = inhibition mostly above about 38%, no sharp cut-off; inactive = mostly below about 40%;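 also: 0% = agonist challenge alone and 100% = reference antagonist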
Target sequence (O43613 whole entry, looked up): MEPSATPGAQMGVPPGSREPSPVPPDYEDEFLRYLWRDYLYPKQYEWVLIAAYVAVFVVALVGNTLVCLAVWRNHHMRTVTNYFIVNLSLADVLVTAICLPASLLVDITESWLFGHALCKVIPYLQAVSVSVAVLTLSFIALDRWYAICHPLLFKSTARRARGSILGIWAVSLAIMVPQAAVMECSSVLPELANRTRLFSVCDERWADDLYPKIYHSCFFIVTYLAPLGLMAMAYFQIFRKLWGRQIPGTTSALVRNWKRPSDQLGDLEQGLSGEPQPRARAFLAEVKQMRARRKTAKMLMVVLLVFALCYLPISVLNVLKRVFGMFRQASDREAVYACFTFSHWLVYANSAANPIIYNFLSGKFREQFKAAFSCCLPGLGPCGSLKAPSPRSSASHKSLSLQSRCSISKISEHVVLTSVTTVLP
OX1R antag-2 – antagonists of human orexin 1 receptor. O43613. CHO/OX1R cells, Fluo-8 calcium fluorescence, orexin A. inhibition, % at 5 µM. 330,000 tested, 0.43% active. AID 434989;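 active = inhibition above its plate's threshold, mean inhibition of all tested compounds on the plate plus 3 SD, cut at about 37% in these data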;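 also: 0% = orexin A challenge wells and 100% = SB-334867-A antagonist wells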
CHO parental Ca – counter-screen: ATP calcium response change in parental CHO cells. parental CHO-K1, ATP-induced calcium, Fluo-8 fluorescence. inhibition, % at 5.6 µM. 330,000 tested, 0.63% active;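 active = inhibition above that plate's mean sample inhibition plus 3 SD, cut at about 26% in these data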;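 also: 0% = ATP-challenged DMSO wells and 100% = DMSO wells without ATP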
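Material – parental CHO cells · Reagent – ATP stimulus · Compound – single nominal dose of 5.6 µM per compound · Detection – Fluo-8 fluorescence · Read-out basis – percent inhibition of calcium signal · Controls – ATP-challenged DMSO wells low, unchallenged DMSO wells high · Repeats – no replicates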
OX1R Fluo8 conf – OX1R (human) antagonism, confirmed. inhibition, % at 5 µM. shares compounds with OX1R antag-2. 1,100 tested, 38% active. CHO/OX1R cells, orexin A calcium Fluo-8 fluorescence; in the data active = inhibition above about 29%;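 also: 0% = agonist challenge alone and 100% = reference antagonist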
CHO Ca counter – counter-screen: parental CHO calcium response change, triplicate; shares compounds with OX1R antag-2; parental CHO-K1, ATP-induced calcium, Fluo-8 fluorescence; inhibition, % at 5.6 µM; 1,100 tested, 9.3% active;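 active = inhibition above a per-plate limit, the mean inhibition of that plate's test compounds plus 3 SD, cut at about 25% in these data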;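 also: 0% = ATP challenge with DMSO and 100% = DMSO without ATP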
OX1R HTRF confirm – OX1R (human) antagonism, HTRF confirmed; shares compounds with OX1R antag-1; OX1R-expressing cells, HTRF antagonist assay; inhibition, % at 6.6 µM; 1,800 tested, 49% active; in the data active = inhibition above about 55%;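 also: CHO cells expressing OX1R stimulated with orexin A at about EC80; 0% = agonist challenge alone and 100% = reference antagonist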
CHO-K1 HTRF – signal in parental CHO-K1 cells, OX1R antagonist counter-screen | AID 493232 | HTRF counterscreen | inhibition, % at 6.6 µM | shares compounds with OX1R antag-1 | 1,800 tested, 48% active; in the data active = inhibition above about 17%;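 also: 0% = agonist challenge with vehicle and 100% = vehicle alone without agonist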
Numbers without * were called inactive; · = no result given. Shown are actives, neighbours in structure and some others; about 4% of the full set was active somewhere.

SMILES | TAAR1 ag | TAAR1 antagonist | OX1R antag-1 | OX1R antag-2 | CHO parental Ca | OX1R Fluo8 conf | CHO Ca counter | OX1R HTRF confirm | CHO-K1 HTRF
Cc1cc2nc3c(=O)[nH]c(=S)[nH]c3nc2cc1NC(=O)C(F)(F)F | 11 | -4 | 49* | 29 | 20 | 7 | 4 | 47 | 88*
Cn1c(O)c(/C=C2\C=NN=C2c2ccccc2)sc1=S | 4 | -12 | 39* | 41* | -21 | 9 | -6 | 40 | 1
Cc1ccnc(NS(=O)(=O)c2cc([N+](=O)[O-])ccc2C)c1 | 1 | -5 | 48 | 30 | 0 | 7 | 17 | · | ·
COc1ccc(-c2csc(NC(=O)c3cc(C)oc3C)n2)cc1OC | 2 | 18 | 64* | 31 | 8 | 5 | -14 | 69* | 11
C=CCn1c2ccccc2c(=O)c2cc(C#Cc3cc(OC)cc(OC)c3)ccc21 | 9 | 35 | 47* | 69* | -15 | 45* | -16 | 66* | 20*
CC(C)(C)c1ccc(C2(C)NC(=O)N(CC(=O)NCc3cccs3)C2=O)cc1 (stereo not drawn) | 5 | -22 | 11 | -13 | -16 | · | · | · | ·
COCCNc1ncnc2nc[nH]c12 | 3 | -21 | 5 | -14 | 8 | · | · | · | ·
O=C(O)c1cccc(NC(=O)c2cn(-c3ccccc3)nc2-c2cccc(Br)c2)c1 | 4 | 36 | 17 | 30 | 18 | 27 | 33* | · | ·
O=C(Oc1coc(CSc2ncccn2)cc1=O)c1cccs1 | 1 | -8 | 10 | -6 | 7 | · | · | · | ·
COc1ccc(N(CC(=O)NCCc2cccc(C)c2)S(=O)(=O)c2c(C)noc2C)cc1 | · | · | 103* | 81* | -23 | 68* | -10 | 91* | 5
C=CCN1C(=O)/C(=C/c2ccc(O)c(OC)c2)S/C1=N/c1nccs1 | 32 | 60* | 89* | 41 | 31 | 36* | 22 | 66* | 13
CCn1nc(NC(=O)Cc2ccc(OC)cc2)c2cc3cc(C)ccc3nc21 | 1 | -20 | 10 | -24 | -21 | · | · | · | ·
Cc1cccc(/C=N/NC(=O)c2cc3c(s2)-c2ccccc2CC3)c1 | 0 | 7 | 87* | 81* | -15 | 92* | -9 | 85* | 0
COc1ccccc1N(CC(=O)NCCSCc1cccc(C)c1)S(=O)(=O)c1ccccc1 | 3 | 80* | 70* | 32 | 3 | 41* | -15 | 78* | -2
C/C(=N\NC(=O)c1cccnc1)c1cccc([N+](=O)[O-])c1 | 2 | 10 | 29 | -23 | -19 | · | · | · | ·
CN(C)c1ccc(/C=C/c2ccc3ccccc3n2)cc1 | · | · | 75* | 62* | 14 | 52* | 15 | 80* | 8
Cn1c2ccc(Cl)cc2c2nc3ccccc3nc21 | -2 | 24 | 91* | 31 | -14 | 40* | -9 | 92* | -1
Cc1cccc(NC(=O)COC(=O)CSc2ccccc2)c1C | 0 | -2 | -2 | -11 | -7 | · | · | · | ·
O=C1NC[C@H](c2ccccc2)OC(=O)[C@@H](Cc2ccc(F)cc2)CC/C=C/C[C@@H]1CC(=O)N(CCO)Cc1ccccc1 | 18 | 44 | 20 | 11 | -17 | · | · | · | ·
Cc1ccc([C@@H]2CC=C(C(=O)O)[C@H](c3cccc(F)c3)N2S(=O)(=O)c2ccccc2C)cc1 | 0 | 29 | 71* | 50* | -14 | 26 | -3 | 86* | 4
Cn1c(N=Cc2ccc([N+](=O)[O-])cc2)c(N)c(=O)n(C)c1=O | 1 | -6 | · | · | · | · | · | · | ·
CC(C)N(CCc1ccncc1)C(=S)Nc1ccc(F)c(Cl)c1 | 9 | 2 | 1 | 31 | 9 | 7 | -2 | · | ·
Cc1c(C(=O)Nc2ccc(N3CCOCC3)cc2)oc2ccccc12 | 18 | 7 | 100* | 73* | 1 | 73* | 6 | 90* | 15
Cc1ccc(S(=O)(=O)N2[C@@H](c3cccc(Cl)c3)C(C(=O)O)=CC[C@H]2c2ccc(C(C)C)cc2)cc1 | 11 | 46 | 70* | 36 | 10 | 24 | 0 | 77* | 7
Cc1cc(NC(=O)CCC(=O)N(Cc2cccs2)C(C(=O)NC2CCCC2)c2ccccc2)no1 (stereo not drawn) | 10 | 11 | 92* | 51* | -19 | 44* | -33 | 93* | 1
SMILES | TAAR1 ag | TAAR1 antagonist | OX1R antag-1 | OX1R antag-2 | CHO parental Ca | OX1R Fluo8 conf | CHO Ca counter | OX1R HTRF confirm | CHO-K1 HTRF
COc1ccc(C=C2C(=O)OC(C)(C)OC2=O)cc1OC | 0 | -6 | 9 | -15 | -13 | · | · | · | ·
O=C(/C=C/c1ccco1)Nc1ccccc1N1CCCCC1 | 6 | -2 | 19 | -31 | -40 | · | · | · | ·
CCN(CC)c1ccc(/C=N/NC(=O)c2ccco2)c(O)c1 | 4 | 12 | 68* | 36* | 12 | 73* | 18 | 88* | 11
COc1ccc(CCNC(=O)[C@@H](NC(=O)c2ccccc2F)C(C)C)cc1OC | 4 | -33 | 19 | -20 | -6 | · | · | · | ·
Cc1ccc(NC(=O)Nc2nnc(-c3ccncc3)s2)cc1C | 12 | 29 | 41* | 25 | -1 | 16 | 13 | 48 | 10
CCc1cc2c(SCC(=O)N(CC)c3c(N)n(Cc4ccccc4)c(=O)[nH]c3=O)ncnc2s1 | 1 | 16 | 84* | 40 | -16 | 48* | -9 | 93* | 1
CCc1cc2c(COC(=O)c3cc(S(=O)(=O)N4CCOCC4)ccc3F)cc(=O)oc2cc1O | 6 | 48 | 23 | 33 | -8 | 8 | -10 | · | ·
O=C(O)c1nn(CC(=O)N2CCN(c3ncc(C(F)(F)F)cc3Cl)CC2)c(=O)c2ccccc12 | 1 | 1 | 16 | -33 | -6 | · | · | · | ·
COc1cc(-c2c(C#N)c(N)nc3c2c(C)nn3-c2ccc(C)c(C)c2)cc(OC)c1OC | 1 | 3 | 1 | -11 | -17 | · | · | · | ·
COc1cccc(NC(=O)CCc2nnc3ccc(N4CCN(c5cccc(OC)c5)CC4)nn23)c1 | · | · | 8 | -3 | -5 | · | · | · | ·
Cc1cccc(C2c3[nH]c4ccccc4c3CCN2C(=O)Cc2nc(-c3ccccc3)n[nH]2)n1 (stereo not drawn) | 6 | 24 | 10 | 41 | 10 | 18 | -20 | · | ·
C[C@H](NC(=O)c1[nH]cnc1C(=O)N[C@@H](C)CO)c1ccccc1 | 0 | 0 | · | · | · | · | · | · | ·
